In publication PMC4084610 (Advances in pharmacology (San Diego, Calif.), 2014):
“Also recorded” adds a separate entry of the source. Like-named read-outs stand apart in the source and are kept apart here.

Key:
[1] = system: rats; details: cited from earlier work
[2] = biological target: T1, VMAT2 (Rattus norvegicus, UniProt Q01827); assay type: binding; details: whole rat brain vesicles, mean±SEM; for Ki: read-out: [3H]DTBZ binding Ki, 5 nM [3H]DTBZ
[3] = biological target: T1, VMAT2; assay type: biochemical
[4] = Water solubility; assay type: physicochemical
[5] = system: METH-evoked DA release from striatal slices; details: ref Horton, Siripurapu, Norrholm, et al., 2011; cited from earlier work
[6] = system: fractional DOPAC release from rat striatal slice preparations; assay: Fractional DOPAC release from superfused striatal slices; assay type: cell-based; details: 30 min superfusion before METH, 0.3–30 μM
How it was run: (§1)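 Rat coronal striatal slices are preincubated 60 min at 34 °C in Krebs buffer, then superfused at 1 ml/min for 60 min. Two 5-min basal samples are collected into 0.1 M perchloric acid. Test compound (one concentration per slice, 0.3–30 μM) runs 30 min, then with 5 μM METH for 15 min, then alone for 20 min. Buffer-control and METH-control slices are included. Superfusate is ascorbate-oxidase treated and analysed by HPLC-electrochemical detection.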

[7] = system: METH-evoked DA release from striatal slices; assay: Inhibition of METH-evoked DA release from superfused striatal slices; assay type: cell-based, rat; details: for Imax for inhibition of METH-evoked DA release / IC50: METH 5 μM, total DA overflow, striatal slices; for Effect of analog alone on fractional DA release: analog alone in superfusion buffer, 0.3–30 μM; for IC50: read-out: IC50 for inhibition of METH-evoked DA release
How it was run: as §1

[8] = biological target: T2, DAT (Rattus norvegicus, UniProt P23977); assay: Inhibition of [3H]DA uptake at DAT in synaptosomal preparations; assay type: biochemical; details: read-out: DAT Ki value ([3H]DA uptake); synaptosomes
T2 sequence (P23977 whole entry): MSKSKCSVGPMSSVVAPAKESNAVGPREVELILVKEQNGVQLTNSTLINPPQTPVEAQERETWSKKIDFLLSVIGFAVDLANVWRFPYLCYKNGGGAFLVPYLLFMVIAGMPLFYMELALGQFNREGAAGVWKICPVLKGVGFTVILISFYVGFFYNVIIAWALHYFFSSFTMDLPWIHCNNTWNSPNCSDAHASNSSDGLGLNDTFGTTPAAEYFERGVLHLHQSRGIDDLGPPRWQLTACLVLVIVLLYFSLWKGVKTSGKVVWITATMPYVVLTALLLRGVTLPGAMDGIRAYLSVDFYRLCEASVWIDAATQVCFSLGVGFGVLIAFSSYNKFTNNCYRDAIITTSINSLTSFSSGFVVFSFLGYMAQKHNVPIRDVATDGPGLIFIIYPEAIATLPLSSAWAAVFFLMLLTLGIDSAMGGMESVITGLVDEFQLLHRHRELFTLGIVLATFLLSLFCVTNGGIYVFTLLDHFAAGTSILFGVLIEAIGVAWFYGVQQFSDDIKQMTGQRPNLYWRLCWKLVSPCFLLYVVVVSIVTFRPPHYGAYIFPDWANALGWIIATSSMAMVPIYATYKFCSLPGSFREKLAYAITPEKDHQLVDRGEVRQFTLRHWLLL
How it was run: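 Synaptosomes are preincubated with test compound (1 nM–100 μM) for 5 min at 34 °C, then placed on ice. [3H]DA is added from a 0.1 μM solution, followed by a further 10 min at 34 °C. Nonspecific uptake is defined with 10 μM nomifensine.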

[9] = biological target: T1, VMAT2; assay: Kinetic analysis of inhibition of [3H]DA uptake at VMAT2; assay type: biochemical; details: for Vmax of [3H]DA uptake at VMAT2: analog at its Ki concentration, control 29.9±4.30; for Mechanism of VMAT2 inhibition: kinetic analysis of [3H]DA uptake
How it was run: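 Rat synaptic vesicle suspension was added to assay buffer containing inhibitor or buffer (control), plus [3H]DA across 0.001–5.0 μM. Incubation ran 8 min and was stopped by filtration, then filter-retained radioactivity was counted. Nonspecific uptake was defined with Ro4-1284 (10 μM).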

[10] = system: SERT; details: ref Miller et al., 2004; cited from earlier work
[11] = biological target: T2, DAT; details: ref Miller et al., 2004; cited from earlier work
[12] = system: METH addicts; details: ref NCT00439504; cited from earlier work
[13] = rat striatal vesicles, mean±SEM
[14] = read-out: VMAT2 [3H]DA uptake Ki, rat striatal vesicles, 0.1 μM [3H]DA, mean±SEM

T1 sequence (Q01827 whole entry): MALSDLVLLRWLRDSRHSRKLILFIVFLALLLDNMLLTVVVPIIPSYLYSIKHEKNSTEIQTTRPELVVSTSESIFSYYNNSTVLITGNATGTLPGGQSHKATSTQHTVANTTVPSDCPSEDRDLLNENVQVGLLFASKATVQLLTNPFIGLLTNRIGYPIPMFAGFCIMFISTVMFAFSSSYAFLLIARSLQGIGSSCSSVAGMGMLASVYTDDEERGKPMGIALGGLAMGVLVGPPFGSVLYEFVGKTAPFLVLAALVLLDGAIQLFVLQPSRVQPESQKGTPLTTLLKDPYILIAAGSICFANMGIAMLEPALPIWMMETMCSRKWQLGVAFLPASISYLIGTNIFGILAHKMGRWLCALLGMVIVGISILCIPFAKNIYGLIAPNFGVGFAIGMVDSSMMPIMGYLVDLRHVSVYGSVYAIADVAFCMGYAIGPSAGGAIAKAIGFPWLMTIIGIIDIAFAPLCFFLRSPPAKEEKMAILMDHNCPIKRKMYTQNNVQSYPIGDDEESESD

## COc1ccc(CC[C@H]2CCC[C@@H](CCc3ccc(OC)cc3)N2C[C@@H](O)CO)cc1 (relative stereo) [GZ-793A, (R)-3-[2,6-cis-di(4-methoxyphenethyl)piperidin-1-yl]propane-1,2-diol]
[1]; rats, 15 mg/kg, ref Alvers et al., 2012
  Effect on cue- and METH-induced reinstatement of METH-seeking: decrease reinstatement

## Cl.c1ccc(CC[C@@H]2CC[C@H](CCc3ccccc3)N2)cc1 [AV-1-228, cis-2,5-di-(2-phenethyl)-pyrrolidine hydrochloride]
[2]
  Ki: 2660 ± 370 nM
  [3H]DTBZ binding Imax: 100%
[3]; [13]
  VMAT2 [3H]DA uptake Imax: 100%
[3]; [14]
  Ki: 28 ± 1 nM

## CN1C/C(=C\c2ccc(Cl)cc2Cl)C/C(=C/c2ccc(Cl)cc2Cl)C1 [UKMH-106, (3Z,5Z)-3,5-bis(2,4-dichlorobenzylidene)-1-methylpiperidine]
[4]
  Water solubility (in words): improved water solubility
[5]
  Inhibition of METH-evoked DA release (in words): inhibited

## CN1[C@@H](CCc2ccccc2)CCC[C@H]1CCc1ccccc1 [Lobelane, N-methyl-2,6-bis(cis-phenylethyl)piperidine, reference compound]
[4]
  Water solubility (in words): decreased water solubility

## CN1[C@@H](Cc2ccccc2)CC[C@H]1Cc1ccccc1 [AV-2-197, 1-methyl-cis-2,5-di(2-benzyl)-pyrrolidine]
[6]
  Lowest concentration to increase extracellular DOPAC: 10 µM
[7]
  Imax for inhibition of METH-evoked DA release: 63%
  Effect of analog alone on fractional DA release: did not alter fractional DA release
  IC50: 4200 nM
[8]
  Ki: 5400 nM
[9]
  Vmax of [3H]DA uptake at VMAT2: 22.0 ± 4.36 pmol/min/mg
  Mechanism of VMAT2 inhibition: competitively inhibit; also recorded: Competitive
[2]
  Ki: 2460 ± 420 nM
  [3H]DTBZ binding Imax: 96±1%
[3]
  Increased affinity for the DA uptake site on VMAT2 compared with AV-1-229A: 14 orders-of-magnitude
[3]; [13]
  VMAT2 [3H]DA uptake Imax: 100%
[3]; [14]
  Ki: 19 ± 0.91 nM

## CN1C(/C=C\c2ccccc2)CCCC1/C=C\c1ccccc1 (stereo not drawn) [MTD, N-methyl-2,6-bis(cis-phenylethenyl) piperidine]
[4]
  Water solubility (in words): limited solubility
[10]
  Fold lower affinity for SERT compared with lobeline: 6.5 fold
[11]
  Fold higher affinity for DAT compared with lobeline: 100 fold

## CN1[C@@H](CC(=O)c2ccccc2)CCC[C@H]1C[C@H](O)c1ccccc1 [Lobeline, reference compound]
[12]
  Safety in phase 1b clinical trials: safe
[1]; adult male rats, 3 mg/kg 10 min prior to METH 1 mg/kg, 10 consecutive days, ref Miller, Green, et al. (2000)
  Effect on locomotor activity in response to METH: significantly reduced locomotor activity

## c1ccc(C[C@H]2CC[C@@H](Cc3ccccc3)N2)cc1 [AV-2-192, cis-2,5-di(2-benzyl)-pyrrolidine]
[6]
  Lowest concentration to increase extracellular DOPAC: 3 µM
[7]
  Imax for inhibition of METH-evoked DA release: 55%
  Effect of analog alone on fractional DA release: did not alter fractional DA release
  IC50: 5200 nM
[8]
  Ki: 2630 nM
[9]
  Vmax of [3H]DA uptake at VMAT2: 29.6 ± 7.28 pmol/min/mg
  Mechanism of VMAT2 inhibition: competitively inhibit; also recorded: Competitive
[2]
  Ki: 1640 ± 120 nM
  [3H]DTBZ binding Imax: 100%
[3]; [13]
  VMAT2 [3H]DA uptake Imax: 100%
[3]; read-out: Ki at the DA uptake site on VMAT2
  Ki: < 10 nM
[3]; [14]
  Ki: 9.3 ± 0.75 nM
